Measured values taken from ChEMBL document CHEMBL1134525, “Novel N-(arylalkyl)indol-3-ylglyoxylylamides targeted as ligands of the benzodiazepine receptor: synthesis, biological evaluation, and molecular modeling analysis of the structure-activity relationships” (J Med Chem, 2001).
Several values for one entry are separate records, joined by “and”; a condition that tells them apart may be missing. Identical values can stand only once.

Legend:
[1] = target: GABA-A receptor; alpha-1/beta-2/gamma-2 (Rattus norvegicus, UniProt P18508+P62813+P63138); assay: Inhibition of [3H]flumazenil binding to rat alpha-1-beta-2-gamma-2 GABA-A receptor subunits expressed in HEK293 cells; assay type: cell-based
GABA-A receptor; alpha-1/beta-2/gamma-2, sequence (P18508 whole entry): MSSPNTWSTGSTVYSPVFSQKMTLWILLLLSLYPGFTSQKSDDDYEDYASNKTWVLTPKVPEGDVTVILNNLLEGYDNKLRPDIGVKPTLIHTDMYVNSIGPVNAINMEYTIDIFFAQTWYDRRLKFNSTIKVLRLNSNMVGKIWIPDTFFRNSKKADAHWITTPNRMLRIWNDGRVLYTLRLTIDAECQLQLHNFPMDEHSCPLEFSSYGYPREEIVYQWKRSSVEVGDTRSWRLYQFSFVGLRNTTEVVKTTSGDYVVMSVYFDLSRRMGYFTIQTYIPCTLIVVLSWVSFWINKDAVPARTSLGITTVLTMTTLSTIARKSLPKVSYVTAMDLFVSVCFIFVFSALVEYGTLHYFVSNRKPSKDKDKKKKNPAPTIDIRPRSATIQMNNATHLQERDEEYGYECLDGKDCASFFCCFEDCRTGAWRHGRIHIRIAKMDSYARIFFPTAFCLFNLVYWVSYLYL
GABA-A receptor; alpha-1/beta-2/gamma-2, sequence (P62813 whole entry): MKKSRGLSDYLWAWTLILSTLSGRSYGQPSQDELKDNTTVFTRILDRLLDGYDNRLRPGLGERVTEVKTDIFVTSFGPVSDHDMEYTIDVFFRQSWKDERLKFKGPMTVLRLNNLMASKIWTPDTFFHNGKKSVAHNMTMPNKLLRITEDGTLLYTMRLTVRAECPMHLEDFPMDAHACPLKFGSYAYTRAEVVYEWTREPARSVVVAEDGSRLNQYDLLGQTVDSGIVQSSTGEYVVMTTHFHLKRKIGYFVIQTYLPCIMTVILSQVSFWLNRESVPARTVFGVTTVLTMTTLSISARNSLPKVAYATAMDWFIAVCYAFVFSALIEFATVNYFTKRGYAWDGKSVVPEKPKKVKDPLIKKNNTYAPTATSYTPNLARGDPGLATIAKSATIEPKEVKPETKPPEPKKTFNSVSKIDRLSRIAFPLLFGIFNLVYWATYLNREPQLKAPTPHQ
GABA-A receptor; alpha-1/beta-2/gamma-2, sequence (P63138 whole entry): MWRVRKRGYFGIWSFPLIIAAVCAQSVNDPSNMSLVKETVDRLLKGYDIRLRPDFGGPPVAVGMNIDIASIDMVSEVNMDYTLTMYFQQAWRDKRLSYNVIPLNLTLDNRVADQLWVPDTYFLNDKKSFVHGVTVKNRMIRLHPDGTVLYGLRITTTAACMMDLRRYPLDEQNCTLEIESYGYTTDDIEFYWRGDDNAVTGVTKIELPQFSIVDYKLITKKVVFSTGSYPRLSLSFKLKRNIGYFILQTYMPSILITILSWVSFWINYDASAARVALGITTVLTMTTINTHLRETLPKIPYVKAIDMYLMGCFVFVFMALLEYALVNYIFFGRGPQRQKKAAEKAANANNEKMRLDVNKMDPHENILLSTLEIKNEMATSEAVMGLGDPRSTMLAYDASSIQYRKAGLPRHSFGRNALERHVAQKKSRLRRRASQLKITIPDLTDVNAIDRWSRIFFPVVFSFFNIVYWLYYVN
Summary of the method: (§1)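 Membranes came from HEK293 clonal lines expressing rat GABAA subtypes, grown in MEM/EBSS with 10% FCS, 2 mM glutamine and penicillin/streptomycin at 37 °C in 5% CO2. Membranes were homogenized and centrifuged (48 000 × g, 30 min, 4 °C) in 10 mM K-phosphate pH 7.4 and resuspended with 100 mM KCl. […] Nonspecific binding was defined with 10^-5 M diazepam. Results are the mean of three determinations.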

[2] = target: GABA A receptor alpha-5/beta-3/gamma-2 (Rattus norvegicus, UniProt P18508+P19969+P63079); assay: Inhibition of [3H]flumazenil binding to rat alpha-5-beta-3-gamma-2 GABA-A receptor subunits expressed in HEK293 cells; assay type: cell-based; summary of the method: as §1
GABA A receptor alpha-5/beta-3/gamma-2, sequence (P18508 whole entry): as the sequence (P18508 whole entry) above
GABA A receptor alpha-5/beta-3/gamma-2, sequence (P19969 whole entry): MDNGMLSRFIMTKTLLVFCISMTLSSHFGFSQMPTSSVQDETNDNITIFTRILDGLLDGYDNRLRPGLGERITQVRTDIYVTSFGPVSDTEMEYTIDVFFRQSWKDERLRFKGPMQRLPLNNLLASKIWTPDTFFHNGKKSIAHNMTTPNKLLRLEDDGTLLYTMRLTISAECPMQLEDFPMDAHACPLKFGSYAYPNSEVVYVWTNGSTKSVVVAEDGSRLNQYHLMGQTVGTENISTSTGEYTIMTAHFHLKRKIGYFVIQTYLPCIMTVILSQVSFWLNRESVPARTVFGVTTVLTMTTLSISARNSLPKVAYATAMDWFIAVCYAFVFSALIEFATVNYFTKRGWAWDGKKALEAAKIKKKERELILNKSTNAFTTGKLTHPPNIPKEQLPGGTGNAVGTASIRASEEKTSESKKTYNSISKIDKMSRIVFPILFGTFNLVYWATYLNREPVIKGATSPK
GABA A receptor alpha-5/beta-3/gamma-2, sequence (P63079 whole entry): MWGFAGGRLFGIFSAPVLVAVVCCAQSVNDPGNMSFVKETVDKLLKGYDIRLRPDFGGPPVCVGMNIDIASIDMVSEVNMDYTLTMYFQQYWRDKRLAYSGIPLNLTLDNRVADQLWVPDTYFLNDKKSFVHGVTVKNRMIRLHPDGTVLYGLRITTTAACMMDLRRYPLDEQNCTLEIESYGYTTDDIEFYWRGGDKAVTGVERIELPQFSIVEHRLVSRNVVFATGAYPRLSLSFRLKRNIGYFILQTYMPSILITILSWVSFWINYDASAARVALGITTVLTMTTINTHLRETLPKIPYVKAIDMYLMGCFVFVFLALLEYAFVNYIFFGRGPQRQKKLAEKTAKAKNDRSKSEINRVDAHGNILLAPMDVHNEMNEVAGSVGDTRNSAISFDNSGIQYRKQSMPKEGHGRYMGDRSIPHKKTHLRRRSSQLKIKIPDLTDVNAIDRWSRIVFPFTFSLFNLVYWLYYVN

[3] = target: GABA A receptor alpha-3/beta-2/gamma-2 (Rattus norvegicus, UniProt P18508+P20236+P63138); assay: (§2) Inhibition of [3H]flumazenil binding to rat alpha-3-beta-2-gamma-2 GABA-A receptor subunits expressed in HEK293 cells; assay type: cell-based; summary of the method: as §1
GABA A receptor alpha-3/beta-2/gamma-2, sequence (P18508 whole entry): as the sequence (P18508 whole entry) above
GABA A receptor alpha-3/beta-2/gamma-2, sequence (P20236 whole entry): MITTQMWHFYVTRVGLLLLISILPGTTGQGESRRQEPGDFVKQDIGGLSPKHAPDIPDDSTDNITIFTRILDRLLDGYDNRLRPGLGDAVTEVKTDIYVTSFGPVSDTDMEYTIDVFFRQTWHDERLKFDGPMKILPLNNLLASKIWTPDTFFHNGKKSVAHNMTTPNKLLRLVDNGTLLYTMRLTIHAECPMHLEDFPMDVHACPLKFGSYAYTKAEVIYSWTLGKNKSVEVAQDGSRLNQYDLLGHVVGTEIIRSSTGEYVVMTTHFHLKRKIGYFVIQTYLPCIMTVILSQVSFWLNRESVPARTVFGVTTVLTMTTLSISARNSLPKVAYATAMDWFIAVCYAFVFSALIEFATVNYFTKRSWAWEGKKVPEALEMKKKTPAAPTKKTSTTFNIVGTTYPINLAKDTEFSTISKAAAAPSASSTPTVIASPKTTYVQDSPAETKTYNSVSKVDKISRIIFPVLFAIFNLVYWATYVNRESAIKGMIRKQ
GABA A receptor alpha-3/beta-2/gamma-2, sequence (P63138 whole entry): as the sequence (P63138 whole entry) above

[4] = target: GABA-A receptor; anion channel; assay: Inhibition of [3H]- flumazenil binding to benzodiazepine receptor in bovine brain membranes; assay type: cell membranes
Summary of the method: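 Bovine brain membranes were freeze-thawed, washed by suspension and centrifugation in 50 mM tris-citrate pH 7.4, then used for competition binding against [3H]flumazenil. Specific binding inhibition was first measured at a fixed 10 µM. Protein was measured by the Lowry method.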

[5] = Ratio of Ki with out GABA and with GABA
[6] = target: GABA A receptor alpha-3/beta-2/gamma-2 (Rattus norvegicus) (UniProt P18508+P20236+P63138); assay: as §2; assay type: cell-based; summary of the method: as §1
[7] = target: T1, GABA-A receptor; anion channel (Bos taurus) (UniProt P10063+P08220+P20237+P08219+P10064+P22300); assay: Inhibition of [3H]- flumazenil binding to benzodiazepine receptor in bovine brain membranes at a dose of 10 uM; assay type: cell membranes
Summary of the method: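 Bovine brain membranes were freeze-thawed, washed by suspension and centrifugation in 50 mM tris-citrate pH 7.4, then used for competition binding against [3H]flumazenil. Specific binding inhibition was first measured at a fixed 10 µM. […] Protein was measured by the Lowry method.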

[8] = target: T2, GABA A receptor alpha-5/beta-3/gamma-2 (Rattus norvegicus) (UniProt P18508+P19969+P63079); assay: Inhibition of [3H]flumazenil binding to rat alpha-5-beta-3-gamma-2 GABA-A receptor subunits expressed in HEK293 cells at 10 uM; assay type: cell-based; summary of the method: as §1
[9] = target: T2, GABA A receptor alpha-5/beta-3/gamma-2 (Rattus norvegicus); settings: HEK293, 10 uM
[10] = target: T1, GABA-A receptor; anion channel (Bos taurus); assay: Relative bindign to GABA-A receptor in the presence and absence of GABA (GABA shift), Ki(-GABA)/Ki(+GABA); assay type: protein-complex assay
Summary of the method: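 [3H]flumazenil displacement Ki was measured both with and without GABA, using exhaustively washed bovine brain membranes or HEK293 membranes expressing rat α1β2γ2, α3β2γ2 or α5β3γ2. GABA ratio = Ki(without GABA)/Ki(with GABA).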

Compound | Ki [4] [nM] | inhibition [7] [%] | other results
O=C(NCc1ccc([N+](=O)[O-])cc1)C(=O)c1c[nH]c2ccccc12 | 21 |  | Ki [1]: 16 nM; Ki [2]: 58 nM; Ki [3]: 1600 nM; Ratio [5]: 0.9 and 0.91 and 0.73
O=C(NCc1ccc([N+](=O)[O-])cc1)C(=O)c1c[nH]c2ccc([N+](=O)[O-])cc12 | 620 |  | 
O=C(N[C@@H]1CCc2ccccc21)C(=O)c1c[nH]c2ccccc12 | 675 |  | Ki [1]: 225 nM; Ki [2]: 2160 nM; inhibition [6]: 28%
COc1ccc(NNC(=O)C(=O)c2c[nH]c3ccc(OC)cc23)cc1 |  | < 80 | 
C[C@H](NC(=O)C(=O)c1c[nH]c2ccccc12)c1ccccc1 |  | < 80 | 
C[C@H](NC(=O)C(=O)c1c[nH]c2ccc(Cl)cc12)c1ccccc1 | 100 |  | 
COc1ccc(C(C)NC(=O)C(=O)c2c[nH]c3ccccc23)cc1 (racemic) | 1170 |  | 
C[C@@H](NC(=O)C(=O)c1c[nH]c2ccc(Cl)cc12)c1ccc([N+](=O)[O-])cc1 | 695 |  | 
O=C(NC1Cc2ccccc2C1)C(=O)c1c[nH]c2ccccc12 |  | < 80 | 
O=C(C(=O)N1Cc2ccccc2C1)c1c[nH]c2ccccc12 | 123 |  | Ki [1]: 224 nM; Ki [3]: 3200 nM; inhibition [8]: 43%; Ratio [5]: 1.06 and 1.1
Cc1ccc([C@H](C)NC(=O)C(=O)c2c[nH]c3ccc([N+](=O)[O-])cc23)cc1 |  | < 80 | 
Cc1ccc([C@H](C)NC(=O)C(=O)c2c[nH]c3ccccc23)cc1 |  | < 80 | 
COc1ccc(C(C)NC(=O)C(=O)c2c[nH]c3ccc(Cl)cc23)cc1 (racemic) | 103 |  | 
O=C(NCc1ccc(Cl)cc1)C(=O)c1c[nH]c2ccc([N+](=O)[O-])cc12 |  | < 80 | 
N#CC(NC(=O)C(=O)c1c[nH]c2ccccc12)c1ccccc1 (racemic) |  | < 80 | 
O=C(C(=O)N1Cc2ccccc2C1)c1c[nH]c2ccc([N+](=O)[O-])cc12 |  | < 80 | 
C[C@H](NC(=O)C(=O)c1c[nH]c2ccc([N+](=O)[O-])cc12)c1ccccc1 |  | < 80 | 
COc1ccc2[nH]cc(C(=O)C(=O)NCc3ccc(Cl)cc3)c2c1 |  | < 80 | 
O=C(NNc1ccc([N+](=O)[O-])cc1)C(=O)c1c[nH]c2ccccc12 |  |  | Ki [1]: 25 nM; Ki [2]: 43 nM; Ki [3]: 40 nM; Ratio [5]: 0.96 and 0.98 and 0.8
C[C@@H](NC(=O)C(=O)c1c[nH]c2ccccc12)c1ccc([N+](=O)[O-])cc1 |  | < 80 | 
O=C(N[C@@H]1CCc2ccccc21)C(=O)c1c[nH]c2ccc(Cl)cc12 | 80 |  | 

Compound | Ki [4] [nM] | inhibition [7] [%] | other results
COc1ccc(CNC(=O)C(=O)c2c[nH]c3ccc([N+](=O)[O-])cc23)cc1 |  |  | Ki [1]: 42 nM; Ki [2]: 126 nM; Ki [3]: 137 nM; Ratio [5]: 1.11 and 0.96 and 0.9
C[C@@H](NC(=O)C(=O)c1c[nH]c2ccccc12)c1ccccc1 | 1310 |  | Ki [1]: 1150 nM; Ki [2]: 5500 nM; inhibition [6]: 5%
COc1ccc(C(C)NC(=O)C(=O)c2c[nH]c3ccc([N+](=O)[O-])cc23)cc1OC (racemic) | 55 |  | 
COc1ccc(C(C)NC(=O)C(=O)c2c[nH]c3ccc([N+](=O)[O-])cc23)cc1 (racemic) | 113 |  | 
CCOC(=O)C(NC(=O)C(=O)c1c[nH]c2ccc([N+](=O)[O-])cc12)c1ccccc1 (racemic) |  | < 80 | 
O=C(NC(CO)c1ccccc1)C(=O)c1c[nH]c2ccc([N+](=O)[O-])cc12 (racemic) |  | < 80 | 
CCOC(=O)CNC(=O)C(=O)c1c[nH]c2ccc([N+](=O)[O-])cc12 | 2700 |  | 
C[C@H](NC(=O)C(=O)c1c[nH]c2ccc([N+](=O)[O-])cc12)c1ccc([N+](=O)[O-])cc1 |  | < 80 | 
O=C(N[C@H]1CCc2ccccc21)C(=O)c1c[nH]c2ccc(Cl)cc12 |  | < 80 | 
Cc1ccc([C@H](C)NC(=O)C(=O)c2c[nH]c3ccc(Cl)cc23)cc1 |  | < 80 | 
O=C(C(=O)N1Cc2ccccc2C1)c1c[nH]c2ccc(Cl)cc12 |  | < 80 | 
COc1ccc(C(C)NC(=O)C(=O)c2c[nH]c3ccc(Cl)cc23)cc1OC (racemic) | 153 |  | 
COc1ccc(C(C)NC(=O)C(=O)c2c[nH]c3ccccc23)cc1OC (racemic) | 850 |  | 
Cc1ccc([C@@H](C)NC(=O)C(=O)c2c[nH]c3ccccc23)cc1 | 1150 |  | 
C[C@@H](NC(=O)C(=O)c1c[nH]c2ccc([N+](=O)[O-])cc12)c1ccccc1 | 17 |  | Ki [1]: 14 nM; Ki [2]: 239 nM; Ki [3]: 283 nM
C[C@@H](NC(=O)C(=O)c1c[nH]c2ccc([N+](=O)[O-])cc12)c1ccc([N+](=O)[O-])cc1 | 78 |  | 
C[C@@H](NC(=O)C(=O)c1c[nH]c2ccc(Cl)cc12)c1ccccc1 |  | < 80 | 
Cc1ccc(-c2nc3ccc(C)cn3c2CC(=O)N(C)C)cc1 |  |  | inhibition [9]: 35%
O=C(NC1Cc2ccccc2C1)C(=O)c1c[nH]c2ccc([N+](=O)[O-])cc12 |  | < 80 | 
CCOC(=O)C(NC(=O)C(=O)c1c[nH]c2ccccc12)c1ccccc1 (racemic) |  | < 80 | 
O=C(NNc1ccc([N+](=O)[O-])cc1)C(=O)c1c[nH]c2ccc([N+](=O)[O-])cc12 |  | < 80 | 

Compound | Ki [4] [nM] | inhibition [7] [%] | other results
COc1ccc(NNC(=O)C(=O)c2c[nH]c3ccc(Cl)cc23)cc1 |  | < 80 | 
O=C(NNc1ccc([N+](=O)[O-])cc1)C(=O)c1c[nH]c2ccc(Cl)cc12 |  | < 80 | 
Cc1ccc([C@@H](C)NC(=O)C(=O)c2c[nH]c3ccc(Cl)cc23)cc1 | 105 |  | 
N#CC(NC(=O)C(=O)c1c[nH]c2ccc([N+](=O)[O-])cc12)c1ccccc1 (racemic) | 241 |  | 
COc1ccc2[nH]cc(C(=O)C(=O)NNc3ccc([N+](=O)[O-])cc3)c2c1 |  | < 80 | 
COc1ccc(NNC(=O)C(=O)c2c[nH]c3ccc([N+](=O)[O-])cc23)cc1 |  | < 80 | 
CCOC(=O)[C@H](C)NC(=O)C(=O)c1c[nH]c2ccc([N+](=O)[O-])cc12 | 1950 |  | 
O=C(N[C@H]1CCc2ccccc21)C(=O)c1c[nH]c2ccc([N+](=O)[O-])cc12 |  | < 80 | 
O=C(NC1Cc2ccccc2C1)C(=O)c1c[nH]c2ccc(Cl)cc12 |  | < 80 | 
O=C(NC(CO)c1ccccc1)C(=O)c1c[nH]c2ccccc12 (racemic) |  | < 80 | 
O=C(N[C@@H]1CCc2ccccc21)C(=O)c1c[nH]c2ccc([N+](=O)[O-])cc12 | 28 |  | Ki [1]: 9 nM; Ki [2]: 95 nM; Ki [3]: 1960 nM; Ratio [10]: 1.13; Ratio [5]: 1.12 and 0.98
O=C(NCc1ccc([N+](=O)[O-])cc1)C(=O)c1c[nH]c2ccc(Cl)cc12 | 1370 |  | 
O=C(NCc1ccc(Cl)cc1)C(=O)c1c[nH]c2ccc(Cl)cc12 |  | < 80 | 
Cc1ccc([C@@H](C)NC(=O)C(=O)c2c[nH]c3ccc([N+](=O)[O-])cc23)cc1 | 34 |  | 
COc1ccc(CNC(=O)C(=O)c2c[nH]c3ccc(OC)cc23)cc1 | 494 |  | 
C[C@H](NC(=O)C(=O)c1c[nH]c2ccc(Cl)cc12)c1ccc([N+](=O)[O-])cc1 |  | < 80 | 
C[C@H](NC(=O)C(=O)c1c[nH]c2ccccc12)c1ccc([N+](=O)[O-])cc1 |  | < 80 | 
O=C(N[C@H]1CCc2ccccc21)C(=O)c1c[nH]c2ccccc12 |  | < 80 | 
CCOC(=O)[C@@H](C)NC(=O)C(=O)c1c[nH]c2ccc([N+](=O)[O-])cc12 | 45 |  | 
